Assay results: ChEMBL document CHEMBL2176934 (J Med Chem, 2012); call rule not given here

Assays:
[1] = target: Voltage-gated inwardly rectifying potassium channel KCNH2 (Homo sapiens, UniProt Q12809); test: Inhibition of human ERG
[2] = Inhibition of Cytochrome P450; type: ADME
[3] = target: T1, Lysophosphatidic acid receptor 1 (Homo sapiens, UniProt Q92633); test: Antagonist activity at human recombinant LPA1 expressed in chem-1 cells assessed as inhibition of LPA-induced intracellular calcium mobilization at 30 uM incubated for 30 mins prior to LPA-challenge measured over 100 secs by FLIPR assay; type: functional, cell-based
Outline: (§1)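 Calcium-optimized Chem-1 cells stably expressing human LPA1 or LPA3 (parental line with ionomycin as counterscreen), seeded 10,000/well the day before. Calcium-4 dye in HBSS/20 mM HEPES/2.5 mM probenecid loaded 30 min at 37 °C; compound added, 30 min at room temperature in the dark; LPA (18:1) 1 μM final. Peak fluorescence read over 100 s; IC50 from 10-concentration 4-parameter logistic fit, mean of at least three runs.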

[4] = target: T2, Lysophosphatidic acid receptor 3 (Homo sapiens) (UniProt Q9UBY5); test: Antagonist activity at human recombinant LPA3 expressed in chem-1 cells assessed as inhibition of LPA-induced intracellular calcium mobilization at 30 uM incubated for 30 mins prior to LPA-challenge measured over 100 secs by FLIPR assay; type: functional, cell-based; outline: as §1
T2 sequence (whole entry): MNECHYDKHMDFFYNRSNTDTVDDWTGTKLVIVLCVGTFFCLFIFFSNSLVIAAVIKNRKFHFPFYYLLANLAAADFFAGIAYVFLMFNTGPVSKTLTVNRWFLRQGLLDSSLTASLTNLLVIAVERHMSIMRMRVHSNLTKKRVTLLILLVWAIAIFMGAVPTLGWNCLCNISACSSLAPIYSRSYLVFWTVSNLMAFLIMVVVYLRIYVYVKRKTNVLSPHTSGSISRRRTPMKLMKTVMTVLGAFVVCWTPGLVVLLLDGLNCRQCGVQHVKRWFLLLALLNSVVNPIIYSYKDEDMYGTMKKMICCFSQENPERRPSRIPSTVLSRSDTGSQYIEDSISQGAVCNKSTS

[5] = Inhibition of LPA-induced proliferation of HLF incubated for 1 hr prior to LPA-challenge measured after 48 hrs by BrdU incorporation assay; conditions: Homo sapiens
[6] = target: T1, Lysophosphatidic acid receptor 1; test: Antagonist activity at human recombinant LPA1 expressed in chem-1 cells assessed as inhibition of LPA-induced intracellular calcium mobilization incubated for 30 mins prior to LPA-challenge measured over 100 secs by FLIPR assay; type: functional, cell-based; outline: as §1

Voltage-gated inwardly rectifying potassium channel KCNH2, sequence (Q12809 whole entry): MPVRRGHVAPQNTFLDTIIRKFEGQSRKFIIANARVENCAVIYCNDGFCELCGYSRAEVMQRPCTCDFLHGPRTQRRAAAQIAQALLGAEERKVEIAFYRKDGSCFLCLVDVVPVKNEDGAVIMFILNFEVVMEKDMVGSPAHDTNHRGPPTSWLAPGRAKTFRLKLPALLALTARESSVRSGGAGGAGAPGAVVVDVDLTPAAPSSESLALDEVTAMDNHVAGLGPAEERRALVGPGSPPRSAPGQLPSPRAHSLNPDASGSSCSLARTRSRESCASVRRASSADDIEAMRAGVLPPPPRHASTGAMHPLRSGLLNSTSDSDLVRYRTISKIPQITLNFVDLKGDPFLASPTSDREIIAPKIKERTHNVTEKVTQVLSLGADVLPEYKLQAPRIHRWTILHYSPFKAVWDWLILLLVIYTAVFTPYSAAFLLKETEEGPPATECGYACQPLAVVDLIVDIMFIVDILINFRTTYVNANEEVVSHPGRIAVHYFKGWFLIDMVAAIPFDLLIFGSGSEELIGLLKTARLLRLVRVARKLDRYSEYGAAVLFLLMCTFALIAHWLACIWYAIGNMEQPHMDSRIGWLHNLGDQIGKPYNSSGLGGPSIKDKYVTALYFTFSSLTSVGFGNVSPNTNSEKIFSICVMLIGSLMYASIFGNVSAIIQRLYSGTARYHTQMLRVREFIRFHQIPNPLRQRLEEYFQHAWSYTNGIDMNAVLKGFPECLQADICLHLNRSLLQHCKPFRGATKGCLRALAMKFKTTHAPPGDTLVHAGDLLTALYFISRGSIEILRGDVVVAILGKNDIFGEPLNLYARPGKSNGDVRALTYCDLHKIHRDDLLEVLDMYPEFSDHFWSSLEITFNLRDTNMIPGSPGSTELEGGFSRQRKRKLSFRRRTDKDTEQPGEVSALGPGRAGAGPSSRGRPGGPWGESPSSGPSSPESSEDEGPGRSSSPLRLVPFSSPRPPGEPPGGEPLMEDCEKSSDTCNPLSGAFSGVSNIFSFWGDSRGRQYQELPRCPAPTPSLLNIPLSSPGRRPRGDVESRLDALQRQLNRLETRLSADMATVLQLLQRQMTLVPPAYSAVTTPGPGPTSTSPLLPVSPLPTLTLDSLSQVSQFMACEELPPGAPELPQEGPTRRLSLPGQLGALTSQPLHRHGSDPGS
T1 sequence (Q92633 whole entry): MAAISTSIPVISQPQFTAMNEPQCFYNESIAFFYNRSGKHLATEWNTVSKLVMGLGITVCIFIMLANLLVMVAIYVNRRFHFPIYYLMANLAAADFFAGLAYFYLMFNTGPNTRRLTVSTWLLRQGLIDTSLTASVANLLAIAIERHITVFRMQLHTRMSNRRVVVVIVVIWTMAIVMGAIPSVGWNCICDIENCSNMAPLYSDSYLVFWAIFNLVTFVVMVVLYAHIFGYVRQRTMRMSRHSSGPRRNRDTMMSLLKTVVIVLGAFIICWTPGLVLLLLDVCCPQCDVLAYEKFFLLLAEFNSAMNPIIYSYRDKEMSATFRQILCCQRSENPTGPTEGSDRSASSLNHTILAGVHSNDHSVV

C[C@H](OC(=O)Nc1c(-c2ccccc2F)cnn1C)c1ccccc1Cl
inhibition (INH) [1]: Not Active
inhibition (INH) [2]: Not Active

C[C@@H](OC(=O)Nc1c(-c2ccccc2)cnn1C)c1ccccc1
inhibition (INH) [1]: Not Active
inhibition (INH) [2]: Not Active
inhibition [3]: 65%

Cn1ncc(-c2ccc(-c3ccc(C4(C(=O)O)CC4)cc3)cc2)c1NC(=O)OC1CCC1
inhibition (INH) [1]: Not Active
inhibition (INH) [2]: Not Active
inhibition [4]: 13.7%
IC50 [5]: 192 nM

C[C@H](OC(=O)Nc1c(-c2ccc(-c3ccc(C4(C(=O)O)CC4)cc3)cc2)nnn1C)c1cccc(C(F)(F)F)c1
inhibition (INH) [1]: Not Active
inhibition (INH) [2]: Not Active

C[C@@H](OC(=O)Nc1c(-c2ccc(-c3ccc(CC(=O)O)cc3)cc2)nnn1C)c1ccccc1
inhibition (INH) [1]: Not Active
inhibition (INH) [2]: Not Active
IC50 [5]: 60 nM

C[C@@H](OC(=O)Nc1nnn(C)c1-c1ccc(-c2ccc(C3(C(=O)O)CC3)cc2)cc1)c1ccccc1
inhibition (INH) [1]: Not Active
inhibition (INH) [2]: Not Active
inhibition [4]: 10%
inhibition [3]: 12%

Cc1nnn(-c2ccc(-c3ccc(C4(C(=O)O)CC4)cc3)cc2)c1NC(=O)O[C@H](C)C(C)C
inhibition (INH) [1]: Not Active
inhibition (INH) [2]: Not Active
inhibition [4]: 17%
IC50 [5]: 60 nM

C[C@@H](OC(=O)Nc1c(-c2ccc(-c3ccccc3)cc2)cnn1C)c1ccccc1
inhibition (INH) [1]: Not Active
inhibition (INH) [2]: Not Active

CC(C)[C@@H](C)OC(=O)Nc1c(-c2ccc(-c3ccc(C4(C(=O)O)CC4)cc3)cc2)nnn1C
inhibition (INH) [1]: Not Active
inhibition (INH) [2]: Not Active
inhibition [4]: 24%
IC50 [5]: 20 nM

Cc1nnn(-c2ccc(-c3ccc(CC(=O)O)cc3)cc2)c1NC(=O)O[C@H](C)c1ccccc1
inhibition (INH) [1]: Not Active
inhibition (INH) [2]: Not Active
inhibition [4]: 3%
inhibition [3]: 41%

C[C@@H](OC(=O)Nc1c(-c2ccc(-c3ccc(C4(C(=O)O)CC4)cc3)cc2)nnn1C)c1cccc(C(F)(F)F)c1
inhibition (INH) [1]: Not Active
inhibition (INH) [2]: Not Active
IC50 [5]: 74 nM
IC50 [6]: 17 nM

C[C@@H](OC(=O)Nc1c(-c2ccc(-c3ccc(CC(=O)O)cc3)cc2)cnn1C)c1ccccc1
inhibition (INH) [1]: Not Active
inhibition (INH) [2]: Not Active
IC50 [5]: 47 nM

CC[C@@H](C)OC(=O)Nc1c(C)nnn1-c1ccc(-c2ccc(C3(C(=O)O)CC3)cc2)cc1
inhibition (INH) [1]: Not Active
inhibition (INH) [2]: Not Active
inhibition [4]: 0%
IC50 [5]: 178 nM

CC(C)[C@@H](C)OC(=O)Nc1c(-c2ccc(-c3ccc(C4(C(=O)O)CC4)cc3)cc2)cnn1C
inhibition (INH) [1]: Not Active
inhibition (INH) [2]: Not Active
inhibition [4]: 9%
IC50 [5]: 30 nM

Cc1nnn(-c2ccc(-c3ccc(C4(C(=O)O)CC4)cc3)cc2)c1NC(=O)O[C@H](C)c1ccccc1C(F)(F)F
inhibition (INH) [1]: Not Active
inhibition (INH) [2]: Not Active
inhibition [4]: 55%
IC50 [5]: 77 nM

Cc1nnn(-c2ccc(-c3ccc(C4(C(=O)O)CC4)cc3)cc2)c1NC(=O)O[C@H](C)c1cccc(C(F)(F)F)c1
inhibition (INH) [1]: Not Active
inhibition (INH) [2]: Not Active
IC50 [5]: 1200 nM

C[C@@H](OC(=O)Nc1cnnn1-c1ccc(-c2ccc(C3(C(=O)O)CC3)cc2)cc1)c1ccccc1
inhibition (INH) [1]: Not Active
inhibition (INH) [2]: Not Active
inhibition [4]: 23%
IC50 [5]: 40 nM

C[C@@H](OC(=O)Nc1c(-c2ccc(-c3ccc(C4(C(=O)NS(C)(=O)=O)CC4)cc3)cc2)nnn1C)c1ccccc1
inhibition (INH) [1]: Not Active
inhibition (INH) [2]: Not Active
IC50 [5]: 4 nM

CC[C@@H](C)OC(=O)Nc1c(-c2ccc(-c3ccc(C4(C(=O)O)CC4)cc3)cc2)cnn1C
inhibition (INH) [1]: Not Active
inhibition (INH) [2]: Not Active
inhibition [4]: 0%
IC50 [5]: 48 nM

COc1ccc(-c2cnn(C)c2NC(=O)O[C@H](C)c2ccccc2)cc1
inhibition (INH) [1]: Not Active
inhibition (INH) [2]: Not Active

CCOC(=O)C1(c2ccc(-c3ccc(-c4cnn(C)c4NC(=O)O[C@H](C)c4ccccc4)cc3)cc2)CC1
inhibition (INH) [1]: Not Active
inhibition (INH) [2]: Not Active
inhibition [3]: 65%

CC(OC(=O)Nc1c(-c2ccc(-c3ccc(C4(C(=O)O)CC4)cc3)cc2)cnn1C)c1ccc(F)cc1 (racemic)
inhibition (INH) [1]: Not Active
inhibition (INH) [2]: Not Active
IC50 [5]: 5 nM

Cc1nnn(-c2ccc(-c3ccc(C4(C(=O)O)CC4)cc3)cc2)c1NC(=O)O[C@H](C)c1ccccc1F
inhibition (INH) [1]: Not Active
inhibition (INH) [2]: Not Active
inhibition [4]: 42%
IC50 [5]: 21 nM

Cc1nnn(-c2ccc(-c3ccc(C4(C(=O)O)CC4)cc3)cc2)c1NC(=O)OC(C)C1CCC1 (racemic)
inhibition (INH) [1]: Not Active
inhibition (INH) [2]: Not Active
inhibition [4]: 26%
IC50 [5]: 189 nM

C[C@@H](OC(=O)Nc1c(-c2ccc(-c3ccc(C4(C(=O)O)CC4)cc3)cc2)cnn1C)c1ccccc1F
inhibition (INH) [1]: Not Active
inhibition (INH) [2]: Not Active
IC50 [5]: 4.5 nM

C[C@@H](OC(=O)Nc1nncn1-c1ccc(-c2ccc(C3(C(=O)O)CC3)cc2)cc1)c1ccccc1
inhibition (INH) [1]: Not Active
inhibition (INH) [2]: Not Active
inhibition [4]: 17%
inhibition [3]: 11%

C[C@@H](OC(=O)Nc1c(-c2ccc(-c3ccc(C4(C(=O)O)CC4)cc3)cc2)cnn1C)c1ccccc1
inhibition (INH) [1]: Not Active
inhibition (INH) [2]: Not Active
IC50 [5]: 2.6 nM
IC50 [6]: 21 nM

Cc1nnn(-c2ccc(-c3ccc(C4(C(=O)O)CC4)cc3)cc2)c1NC(=O)OC(C)(C)C
inhibition (INH) [1]: Not Active
inhibition (INH) [2]: Not Active
inhibition [4]: 0%
IC50 [5]: 1620 nM

C[C@@H](OC(=O)Nc1c(-c2ccc(-c3ccc(C4(C(=O)O)CC4)cc3)cc2)cnn1C)c1cccc(C(F)(F)F)c1
inhibition (INH) [1]: Not Active
inhibition (INH) [2]: Not Active
IC50 [5]: 37 nM
IC50 [6]: 41 nM

C[C@@H](OC(=O)Nc1c(-c2ccc(C3CCC(CC(=O)O)CC3)cc2)nnn1C)c1ccccc1 (mixture of isomers)
inhibition (INH) [1]: Not Active
inhibition (INH) [2]: Not Active
IC50 [5]: 7 nM

C[C@@H](OC(=O)Nc1c(-c2ccc(CC(=O)O)cc2)cnn1C)c1ccccc1
inhibition (INH) [1]: Not Active
inhibition (INH) [2]: Not Active

Cn1ncc(-c2ccc(-c3ccc(C4(C(=O)O)CC4)cc3)cc2)c1NC(=O)OC1COC1
inhibition (INH) [1]: Not Active
inhibition (INH) [2]: Not Active
inhibition [4]: 0%
inhibition [3]: 0%

C[C@@H](OC(=O)Nc1c(-c2ccc(-c3ccc(C4(C(=O)O)CC4)cc3)cc2F)nnn1C)c1ccccc1
inhibition (INH) [1]: Not Active
inhibition (INH) [2]: Not Active
IC50 [5]: 2 nM

C[C@@H](OC(=O)Nc1c(-c2ccc(-c3ccc(C4(C(=O)O)CC4)cc3)cc2)nnn1C)c1ccccc1
inhibition (INH) [1]: Not Active
inhibition (INH) [2]: Not Active
IC50 [5]: 3 nM
